Data: publication PMC9527016 (Toxicology letters, 2020)

Assays:
[1] = test system: cysteine peptide Ac-RFAACAA-COOH; assay: Confirmation of chemical-cysteine peptide adduct by HPLC-TOF-MS; type: biochemical; details: HPLC-TOF-MS after 24 h incubation; Figure 6
How it was run: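 Cysteine peptide (Ac-RFAACAA-COOH) is mixed with alanine peptide and incubated with test compound for 24 h. The mixture is run by C18 LC (60 °C, 0.4 mL/min, 22 min water/acetonitrile 0.1% formic acid gradient) with positive-mode ESI-TOF MS over m/z 150–1700. Total ion chromatograms are recorded, and mass spectra of selected peaks are inspected for adduct or peptide dimer masses.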

[2] = test system: lysine peptide Ac-RFAAKAA-COOH; assay: Lysine peptide depletion, HPLC-TOF-MS; type: biochemical
How it was run: (§1)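 Peptide mixtures are separated on a C18 column (2.1×150 mm, 1.7 μm) at 60 °C and 0.4 mL/min. Mobile phases are water and acetonitrile with 0.1% formic acid, run over a 22 min gradient. Detection is by positive-mode ESI-TOF MS over m/z 150–1700. Seven concentrations of test compound are tested. Integrated lysine or alanine peptide area is normalised to the DMSO control.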

[3] = test system: alanine peptide Ac-RFAAAAA-COOH; assay: Alanine peptide signal, HPLC-TOF-MS; type: biochemical
How it was run: as §1

[4] = test system: alanine peptide Ac-RFAAAAA-COOH; assay: Alanine peptide; type: biochemical
How it was run: (§2)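 Lysine peptide (Ac-RFAAKAA-COOH) and alanine internal-standard peptide are mixed, each at 0.5 mM final, in acetate ammonia buffer pH 10.2. Test compound in DMSO […] is added in a 384-well plate and incubated 24 h at room temperature. The range is 12 μM–50 mM or 25 μM–100 mM. Samples are diluted to 0.05 μM, then analysed by C4 SPE with triple-quadrupole MRM. Peptide area is normalised to DMSO wells.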

[5] = test system: lysine peptide Ac-RFAAKAA-COOH; assay: Lysine peptide depletion, RapidFire-MS/MS DPRA; type: biochemical
How it was run: as §2

[6] = test system: cysteine peptide Ac-RFAACAA-COOH; assay: Cysteine peptide depletion, RapidFire-MS/MS DPRA; type: biochemical; details: for Detection as sensitizer in the cysteine peptide depletion assay: threshold defined by OECD test guideline 442C
[7] = test system: lysine peptide; details: cited from earlier work
[8] = Precipitation in lysine peptide buffer; type: physicochemical; details: 100 mM added into the lysine peptide buffer

O=C/C=C/c1ccccc1 [Cinnamic aldehyde]
Adduct formation with cysteine peptide [1]: formed adduct peak with cysteine peptide | Lysine peptide signal, HPLC-TOF-MS ([2]; at 100 mM, Figure 5B): slight decrease | Alanine peptide signal, HPLC-TOF-MS ([3]; 7-point concentration range, Figure 5A): no changes were observed | Decrease in alanine peptide signal (depletion), RapidFire-MS/MS ([4]; high concentrations (above 1 mM), area normalized to DMSO, Figure 5A): > 60%

C=C(C)C(=O)OCCOC(=O)C(=C)C [Ethylene glycol dimethacrylate]
Adduct formation with cysteine peptide [1]: formed adduct peak with cysteine peptide

CCCOC(=O)c1cc(O)c(O)c(O)c1 [Propyl gallate]
Depletion of the lysine peptide at the highest tested concentrations [5]: more than 50%

CCCCCCCCCCCCOC(=O)c1cc(O)c(O)c(O)c1 [Dodecyl gallate]
Detection as sensitizer in the cysteine peptide depletion assay [6]: not detected

O=CCCCC=O [Glutaraldehyde]
Lysine peptide signal vs concentration, HPLC-TOF-MS ([2]; Figure 5E): decreased in a concentration-dependent manner | Alanine peptide signal vs concentration, HPLC-TOF-MS ([3]; Figure 5D): decreased in a concentration-dependent manner | Alanine peptide signal vs concentration, RapidFire-MS/MS ([4]; Figure 5D): decreased in a concentration-dependent manner | Depletion of the lysine peptide at the highest tested concentrations [5]: more than 50% | Lysine peptide signal vs concentration, RapidFire-MS/MS ([5]; lysine peptide area only, Figure 5E): decreased in a concentration-dependent manner

CCCCCCCCCCCCCCCC(=O)Cl [Palmitoyl chloride]
Lysine peptide depletion (literature) ([7]; ref No, O.T., 2015): almost completely depleted lysine peptide | Precipitation on addition to lysine peptide buffer [8]: immediate precipitation | Detection as sensitizer in the cysteine peptide depletion assay [6]: not detected

O=C(NCNC(=O)NC1C(=O)NC(=O)N1CO)NC1C(=O)NC(=O)N1CO (stereo not shown) [Imidazolidinyl urea]
Detection as sensitizer in the cysteine peptide depletion assay [6]: not detected

C=CC(=O)OCC [Ethyl acrylate]
Detection as sensitizer in the cysteine peptide depletion assay [6]: not detected | Depletion of the lysine peptide at the highest tested concentrations [5]: more than 50%

CCCCCC [n-Hexane]
Efficacy (% peptide depletion), cysteine peptide ([6]; pH 7.5): Inactive | IC50 (M), depletion of cysteine peptide ([6]; pH 7.5): Inactive

C=CC(=O)OCCO [Hydroxyethyl acrylate]
Depletion of the lysine peptide at the highest tested concentrations [5]: more than 50%

Oc1ccc(O)cc1 [Hydroquinone]
Depletion of the lysine peptide ([7]; at 0.5 mM, ref Gerberick et al., 2004): 83.3% | Depletion of the lysine peptide at the highest tested concentrations [5]: more than 50%

C=C(C)C(=O)OCC(C)O (stereo not shown) [2-Propenoic acid, 2-methyl-, monoester with 1,2-propanedio]
Detection as sensitizer in the cysteine peptide depletion assay [6]: not detected

O=CCc1ccccc1 [Phenylacetaldehyde]
Detection as sensitizer in the cysteine peptide depletion assay [6]: not detected
